From ChEMBL document CHEMBL1155267, “Synthesis of novel bioactive derivatives of 3-(4-chlorophenyl)-2-hydrazino-5,6,7,8-tetrahydrobenzo(b)thieno[2,3-d]pyrimidine-4(3H)-ones” (2009) come the findings set out here.

What all share (type): functional
Experiment [1] deals with Mus musculus. Description: Antidepressant activity in Swiss albino mouse at 5 mg/kg, ip after 30 mins by photoactometer method. As to conditions: route intraperitoneal. The gist of the method: (§1)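 Swiss albino mice of either sex, 25–40 g, six per group, acclimatised 10 min. Baseline photoactometer counts were taken over 10 min. Dosing was 5 mg/kg i.p. in 1% CMC, with each group serving as its own control. At 20 and 50 min animals entered the chamber, rested 10 min, then counts were taken for 10 min. % depression = (control − decrease in count)/control ×100. Mean ± SEM, n=6.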

Experiment [2] has as its system Mus musculus. The experiment in a line: Antidepressant activity in Swiss albino mouse at 5 mg/kg, ip after 60 mins by photoactometer method. Particulars: route intraperitoneal. The gist of the method:
as §1

Experiment [3] concerns Mus musculus. The experiment in a line: Skeletal muscle relaxant activity in Swiss albino mouse assessed as number of falls form rotarod at 5 mg/kg, ip after 30 mins by rotarod method relative to Diazepam. Also on record: scale not given: the % may be the effect or the level left. Particulars: route intraperitoneal. The gist of the method: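 Mice 25–40 g, six per group, were dosed at 5 mg/kg in 1% CMC, with each group serving as its own control. Falls per min on the Rotarod were recorded before dosing and 30 min after. % relaxation = (mean increase in falls − mean control)/mean control ×100. Mean ± SEM, n=6.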
On the technique in general: The rotarod test checks motor coordination on a turning rod.

For experiment [4], the system named is Mus musculus. Description: Anticonvulsant activity in Swiss albino mouse assessed as protection against PTZ-induced clonic convulsions at 8 mg/kg, ip administered after 30 mins PTZ challenge measured for 20 mins. Particulars: route intraperitoneal. The gist of the method: (§2)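 Groups of six mice got the test suspension in 1% CMC i.p. at the stated dose. After 30 min they received aqueous PTZ 85 mg/kg s.c. and were watched for 20 min for clonic convulsions. The result is the percentage of animals protected.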

Experiment [5] deals with Mus musculus. The experiment in a line: Anticonvulsant activity in Swiss albino mouse assessed as protection against PTZ-induced clonic convulsions at 6 mg/kg, ip administered after 30 mins PTZ challenge measured for 20 mins. Particulars: route intraperitoneal. The gist of the method: as §2
For experiment [6], the system named is Mus musculus. Description: Anticonvulsant activity in Swiss albino mouse assessed as protection against PTZ-induced clonic convulsions at 7 mg/kg, ip administered after 30 mins PTZ challenge measured for 20 mins. As to conditions: route intraperitoneal. The gist of the method: as §2
For experiment [7], the system named is Mus musculus. Description: Anticonvulsant activity in Swiss albino mouse assessed as protection against PTZ-induced clonic convulsions administered after 30 mins PTZ challenge measured for 20 mins. In outline: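 Mice (groups of six) got the test suspension in 1% CMC i.p., then 30 min later aqueous PTZ 85 mg/kg s.c. Clonic convulsions were watched for 20 min. The number of animals protected per group served as the percentage response for calculating ED50.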

Experiment [8] relates to Mus musculus. The experiment in a line: Anticonvulsant activity in Swiss albino mouse assessed as protection against PTZ-induced clonic convulsions at 5 mg/kg, ip administered after 30 mins PTZ challenge measured for 20 mins. As to conditions: route intraperitoneal. The gist of the method: as §2
For experiment [9], the system named is Mus musculus. Description: Anticonvulsant activity in Swiss albino mouse assessed as protection against PTZ-induced clonic convulsions at 9 mg/kg, ip administered after 30 mins PTZ challenge measured for 20 mins. As to conditions: route intraperitoneal. In outline:
as §2

In experiment [10] the test system is Mus musculus. Description: Anticonvulsant activity in Swiss albino mouse assessed as protection against PTZ-induced clonic convulsions at 10 mg/kg, ip administered after 30 mins PTZ challenge measured for 20 mins. As to conditions: route intraperitoneal. The gist of the method:
as §2

The subject of experiment [11] is Mus musculus. Description: Anticonvulsant activity in Swiss albino mouse assessed as protection against PTZ-induced clonic convulsions at 11 mg/kg, ip administered after 30 mins PTZ challenge measured for 20 mins. Particulars: route intraperitoneal. The gist of the method:
as §2

In experiment [12] the test system is Mus musculus. Description: Anticonvulsant activity in Swiss albino mouse assessed as protection against PTZ-induced clonic convulsions at 4 mg/kg, ip administered after 30 mins PTZ challenge measured for 20 mins. As to conditions: route intraperitoneal. The gist of the method: as §2

One may read the ED50 as the dose at which the effect has come halfway, by size or by number of responders.

For `Nc1nnc2n(-c3ccc(Cl)cc3)c(=O)c3c4c(sc3n12)CCCC4`, the Activity is on record as 82.24% in experiment [1]; 88.78% in experiment [2]; 107.52% in experiment [3]; 100% in experiment [4]; 16.66% in experiment [5]; 66.66% in experiment [6]. Moreover, the ED50 in experiment [7] was found to be 6.73 mg/kg.
For `O=c1c2c3c(sc2n2c(S)nnc2n1-c1ccc(Cl)cc1)CCCC3`, the Activity in [1] was determined as 81.71%; in experiment [2], 90%; in [3], 109.62%; in experiment [8] it was 33.33%; in experiment [5] it was 66.66%; in experiment [6], 100%. Further, the ED50 in [7] worked out at 5.5 mg/kg.
With `Cc1nnc2n(-c3ccc(Cl)cc3)c(=O)c3c4c(sc3n12)CCCC4`, the Activity came out at 75.51% in [1]; 82.65% in [2]; 102.75% in experiment [3]; 33.33% in [9]; 83.33% in experiment [10]; 100% in [11]. Also, the ED50 in [7] was found to be 9.33 mg/kg.
For `CCCc1nnc2n(-c3ccc(Cl)cc3)c(=O)c3c4c(sc3n12)CCCC4`, the Activity in experiment [1] is given as 78.78%; in experiment [2] it was 90.4%; in experiment [3], 116.62%; in experiment [12] it was 16.66%; in experiment [8], 83.33%; in [5], 100%. The ED50 in [7] turned out to be 4.4 mg/kg.
Turning to `CN1C(=O)CN=C(c2ccccc2)c2cc(Cl)ccc21` [DIAZEPAM], the Activity in experiment [1] amounted to 85.43%; in experiment [2], 89.32%. Also, the ED50 in [7] is 1.18 mg/kg.
For `CCc1nnc2n(-c3ccc(Cl)cc3)c(=O)c3c4c(sc3n12)CCCC4`, the Activity is 71.42% in experiment [1]; 83.92% in experiment [2]; 105.49% in experiment [3]; 66.66% in [9]; 100% in experiment [10]; 33.33% in experiment [4]. The ED50 in [7] came out at 8.5 mg/kg.
